Data on one compound can be found in ChEMBL document CHEMBL4024790 (J Med Chem, 2018).

The species entered for data set [1] is Mus musculus. The data set is described as follows: Effect on cAMP level in CD-1 mouse brain hippocampus by immunoassay. Format: functional. The method, boiled down: (§1)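 CD-1 mice dosed SC (solution in 20% SBE-β-CD with 2 molar equivalents 1N HCl, 1 mL/kg); euthanized by focused microwave irradiation of brain; cortex, striatum, hippocampus homogenized in 0.5 N HCl, centrifuged; cyclic nucleotides in supernatant by enzyme immunoassay. Unbound brain exposure from satellite animals; dose-response and time-course data combined with linear model; one-way ANOVA with Fisher's PLSD.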

The nature of data set [2]: Cmax in Wistar Han rat at 5 mg/kg, po administered via gavage by LC-MS/MS analysis. Format: ADME, organism-based. Further details: dose 5 mg/kg, route oral. As to conditions: in vivo.
In data set [3] the test system is Canis familiaris. The experiment in a line: Toxicity in dog up to 30 mg/kg, po administered as single dose by microscopic method. The following applies: in vivo. Format: organism-based, Canis lupus familiaris.
Data set [4] in a line: Drug metabolism in dog hepatocytes assessed as 1-(7-methyl-5-(1-methyl-5-(5-(trifluoromethyl)pyridin-2-yl)-1H-pyrazol-4-yl)imidazo[1,5-f][1,2,4]triazin-4-yl)azetidin-3-ol formation at 1 to 50 uM after 1 hr by LC-MS/MS analysis. Format: ADME, cell-based, Canis lupus familiaris, Hepatocyte. The method, boiled down: (§2)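 Rat, dog or human liver microsomes or hepatocytes (P450 0.35–0.5 µM final) incubated with compound at 1, 10 or 50 µM in 100 mM phosphate buffer with 1 mM NADP regenerating system, 37°C for 1 h; quenched with 4 volumes acetonitrile, centrifuged, supernatant evaporated, reconstituted in 5% aqueous acetonitrile and analysed by reversed-phase LC.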

Data set [5] is filed under the species Mus musculus. The experiment in a line: Increase in cGMP level in CD-1 mouse brain cortex assessed as unbound brain concentration required to show the effect by immunoassay. Format: functional. A digest of the protocol: as §1
For data set [6], the target named is T1, Aldehyde oxidase (Homo sapiens, UniProt Q06278).
T1 sequence (Q06278 whole entry): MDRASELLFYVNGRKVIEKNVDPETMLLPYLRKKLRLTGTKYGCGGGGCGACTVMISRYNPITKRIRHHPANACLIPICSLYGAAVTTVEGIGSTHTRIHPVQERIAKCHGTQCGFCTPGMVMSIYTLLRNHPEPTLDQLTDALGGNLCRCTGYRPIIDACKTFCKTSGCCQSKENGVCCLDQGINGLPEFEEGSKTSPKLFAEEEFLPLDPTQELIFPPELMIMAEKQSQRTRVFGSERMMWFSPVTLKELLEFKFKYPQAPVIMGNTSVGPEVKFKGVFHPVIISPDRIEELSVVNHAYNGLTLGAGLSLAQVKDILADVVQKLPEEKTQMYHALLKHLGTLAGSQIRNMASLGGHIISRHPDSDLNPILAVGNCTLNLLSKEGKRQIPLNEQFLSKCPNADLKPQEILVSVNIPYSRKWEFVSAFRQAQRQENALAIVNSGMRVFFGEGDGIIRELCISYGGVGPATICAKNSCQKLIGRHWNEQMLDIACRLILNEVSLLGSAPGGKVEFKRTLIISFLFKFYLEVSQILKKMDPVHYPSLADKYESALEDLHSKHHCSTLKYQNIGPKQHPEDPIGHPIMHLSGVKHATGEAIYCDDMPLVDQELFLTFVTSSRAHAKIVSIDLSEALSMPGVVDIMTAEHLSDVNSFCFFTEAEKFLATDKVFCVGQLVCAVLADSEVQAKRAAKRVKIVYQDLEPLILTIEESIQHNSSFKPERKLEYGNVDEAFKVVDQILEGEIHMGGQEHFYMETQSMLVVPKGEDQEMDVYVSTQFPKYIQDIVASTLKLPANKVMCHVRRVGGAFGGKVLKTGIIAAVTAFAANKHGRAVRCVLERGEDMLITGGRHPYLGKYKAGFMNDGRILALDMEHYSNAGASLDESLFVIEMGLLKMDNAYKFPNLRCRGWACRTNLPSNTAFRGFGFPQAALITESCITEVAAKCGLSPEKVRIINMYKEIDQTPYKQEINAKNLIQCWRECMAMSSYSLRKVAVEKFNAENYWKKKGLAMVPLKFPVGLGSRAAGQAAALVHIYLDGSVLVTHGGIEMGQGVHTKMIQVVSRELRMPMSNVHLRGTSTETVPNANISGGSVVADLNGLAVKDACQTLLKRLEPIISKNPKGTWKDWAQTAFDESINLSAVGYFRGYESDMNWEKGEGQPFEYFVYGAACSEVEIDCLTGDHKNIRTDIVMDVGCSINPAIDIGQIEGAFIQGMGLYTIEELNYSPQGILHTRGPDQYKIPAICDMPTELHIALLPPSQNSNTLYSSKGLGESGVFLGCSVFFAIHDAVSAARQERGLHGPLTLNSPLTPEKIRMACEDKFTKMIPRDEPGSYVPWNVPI
The experiment in a line: Drug metabolism assessed as aldehyde oxidase (unknown origin)-mediated metabolite formation. In kind it is ADME.

The species named for data set [7] is Mus musculus. The experiment in a line: Effect on cAMP level in CD-1 mouse brain striatum by immunoassay. Format: functional. The method, boiled down: as §1
Data set [8] is described as follows: Drug metabolism in human hepatocytes assessed as 1-(7-methyl-5-(1-methyl-5-(5-(trifluoromethyl)pyridin-2-yl)-1H-pyrazol-4-yl)imidazo[1,5-f][1,2,4]triazin-4-yl)azetidin-3-ol formation at 1 to 50 uM after 1 hr by LC-MS/MS analysis. Format: ADME, cell-based, Hepatocyte. A digest of the protocol:
as §2

A short description of data set [9]: Oral bioavailability in beagle dog at 5 mg/kg administered via gavage by LC-MS/MS analysis. Format: ADME, organism-based, Canis lupus familiaris. The following applies: in vivo.
The test system of data set [10] is Rattus norvegicus. The data set is described as follows: Reversal of MK-801-induced disruption of low frequency cortical delta oscillation in Sprague-Dawley rat brain at 0.1 mg/kg, iv up to 55 mins by electrophysiology method. Format: functional, organism-based.
In data set [11] the test system is Rattus norvegicus. The data set is described as follows: Antipsychotic activity in Long Evans rat at 0.32 to 3.2 mg/kg, sc by conditioned avoidance responding assay. Format: functional, organism-based. The method, boiled down:
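Rats dosed SC at 0.32, 1.0 and 3.2 mg/kg; conditioned avoidance responding also run in combination with risperidone 0.032 mg/kg.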

Data set [12] deals with Rattus norvegicus. The data set is described as follows: Reversal of ketamine-induced working memory deficit in Long Evans rat at 0.032 to 0.32 mg/kg, sc by radial arm maze assay.
In data set [13] the test system is Mus musculus. The data set is described as follows: In vivo effect on phosphorylated CREB level in CD-1 mouse brain striatum by immunoassay. Format: functional, organism-based.
The nature of data set [14]: Oral bioavailability in Wistar Han rat at 5 mg/kg administered via gavage by LC-MS/MS analysis. The following applies: in vivo. Format: ADME, organism-based.
Data set [15] concerns Canis familiaris. The experiment in a line: Toxicity in dog assessed as effect on vasculature up to 15 mg/kg/day, po for 14 days by microscopic method. Format: organism-based, Canis lupus familiaris. As to conditions: in vivo, 336 h.
For data set [16], the species on record is Rattus norvegicus. The experiment in a line: Toxicity in rat assessed as effect on skeletal muscle up to 1 month by microscopic method. As to conditions: in vivo.
The test system of data set [17] is Liver. The experiment in a line: Drug metabolism in dog liver microsomes assessed as 1-(7-methyl-5-(1-methyl-5-(5-(trifluoromethyl)pyridin-2-yl)-1H-pyrazol-4-yl)imidazo[1,5-f][1,2,4]triazin-4-yl)azetidin-3-ol formation at 1 to 50 uM after 1 hr by LC-MS/MS analysis. Format: ADME, Canis lupus familiaris, microsome. A digest of the protocol:
as §2

Data set [18] concerns Rattus norvegicus. The data set is described as follows: Reversal of ketamine-induced working memory deficit in Long Evans rat at 1 mg/kg, sc by radial arm maze assay. Format: functional, organism-based. A digest of the protocol:
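Rats trained in a radial arm maze working-memory task, with deficit induced by ketamine. Compound dosed sc; errors compared with vehicle + ketamine. N = 20–23 per group, Hochberg test. Cbu at the tested doses estimated from satellite pharmacokinetic animals.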

The source made the active and inactive calls. The calls are words filed in the database; no cut-off is given here.

On to `Cc1nc(-c2cnn(C)c2-c2ccc(C(F)(F)F)cn2)c2c(N3CCC3)ncnn12` [PF-05180999], for which the result in data set [1], in data set [7], in [11], in data set [13] and in data set [18] was inactive. This compound also gave a Cmax in [2] of 363 ng/mL. In addition, the results for the Activity entry in data set [3], in data set [15] and in data set [16] were “Non-Toxic”, “Non-Toxic” and “Toxic”, respectively. Besides, the Drug metabolism result in data set [4] is “Metabolite_Detected”; in data set [6] it was “Metabolite_Notdetected”; in [8], “Metabolite_Detected”; in [17], “Metabolite_Detected”. The fEC50 in data set [5] came out at 79.4 nM. Moreover, the values for the bioavailability in data set [9] and in data set [14] were 57% and 44%, respectively. The outcome in data set [10] and in [12] was Active.
